Experiment [1] addresses T1, Neuronal acetylcholine receptor; alpha4/beta2 (Homo sapiens, UniProt P17787+P43681). Kind of experiment: Displacement of [3H]-epibatidine from human nAChR alpha4beta2 expressed in human SH-EP1 cells. The experiment is classed as cell-based. A digest of the protocol: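 Radioligand binding using [3H]-epibatidine on human α4β2 nAChR expressed in SH-EP1 cells. Affinity reported as Ki, given as the mean.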

The target in experiment [2] is T2, Neuronal acetylcholine receptor; alpha3/beta4 (Homo sapiens, UniProt P30926+P32297). The experiment is described as follows: Agonist activity at human ganglionic nAChR alpha3beta4 expressed in human SHSY-5Y cells assessed as calcium flux by fluorescence analysis relative to nicotine. The following applies: SH-SY5Y. (Calcium assays in cells follow changes in intracellular calcium, usually with a dye or a luminescent sensor.)
T2 sequence (P30926 whole entry): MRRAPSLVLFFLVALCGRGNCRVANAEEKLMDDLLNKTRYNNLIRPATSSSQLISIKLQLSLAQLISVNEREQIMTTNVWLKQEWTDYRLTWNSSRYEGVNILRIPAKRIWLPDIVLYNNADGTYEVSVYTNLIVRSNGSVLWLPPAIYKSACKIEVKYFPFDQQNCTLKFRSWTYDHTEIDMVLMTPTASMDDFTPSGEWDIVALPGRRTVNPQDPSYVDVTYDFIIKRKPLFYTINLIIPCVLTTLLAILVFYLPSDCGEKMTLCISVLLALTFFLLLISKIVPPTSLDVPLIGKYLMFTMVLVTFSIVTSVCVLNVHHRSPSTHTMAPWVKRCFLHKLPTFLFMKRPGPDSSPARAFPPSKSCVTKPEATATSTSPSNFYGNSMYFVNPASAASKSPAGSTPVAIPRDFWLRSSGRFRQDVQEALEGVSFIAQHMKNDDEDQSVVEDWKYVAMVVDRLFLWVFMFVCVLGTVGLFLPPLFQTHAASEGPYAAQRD
T2 sequence (P32297 whole entry): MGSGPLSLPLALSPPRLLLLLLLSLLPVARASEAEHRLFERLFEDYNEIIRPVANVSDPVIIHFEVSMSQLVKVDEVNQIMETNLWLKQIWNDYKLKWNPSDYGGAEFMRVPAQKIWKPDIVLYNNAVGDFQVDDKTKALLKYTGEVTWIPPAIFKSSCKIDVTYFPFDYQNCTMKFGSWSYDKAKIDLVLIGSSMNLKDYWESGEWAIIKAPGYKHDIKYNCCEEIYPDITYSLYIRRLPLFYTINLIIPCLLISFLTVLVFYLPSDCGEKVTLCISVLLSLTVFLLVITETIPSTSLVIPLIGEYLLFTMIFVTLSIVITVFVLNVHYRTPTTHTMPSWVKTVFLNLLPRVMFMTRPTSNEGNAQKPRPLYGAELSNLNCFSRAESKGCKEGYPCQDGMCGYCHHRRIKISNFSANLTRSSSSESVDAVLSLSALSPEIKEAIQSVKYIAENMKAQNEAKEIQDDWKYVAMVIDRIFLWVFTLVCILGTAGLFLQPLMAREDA

Experiment [3] deals with T2, Neuronal acetylcholine receptor; alpha3/beta4. Kind of experiment: Binding affinity to human ganglionic nAChR alpha3beta4 expressed in human SHSY-5Y cells. Type of experiment: cell-based, SH-SY5Y. Summed up: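 Binding measured on the α3β4 subtype endogenous to human SHSY-5Y clonal cells. Affinity reported as Ki, given as the mean.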
Experiment [4] addresses Acetylcholine receptor; alpha1/beta1/delta/gamma (Homo sapiens, UniProt P02708+P07510+P11230+Q07001). The experiment is described as follows: Binding affinity to human muscle nAChR alpha1beta1gammadelta expressed in human TE-671 cells. Type of experiment: cell-based. Summed up: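 Binding carried out in TE-671 cells as the muscle-type receptor source. Affinity reported as Ki, given as the mean.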

Experiment [5] has as its target T1, Neuronal acetylcholine receptor; alpha4/beta2. Kind of experiment: Antagonist activity at human nAChR alpha4beta2 expressed in human SH-EP1 cells assessed as calcium flux by fluorescence analysis relative to nicotine. Type of experiment: functional, cell-based.
Experiment [6] deals with Neuronal acetylcholine receptor subunit alpha-7 (Homo sapiens, UniProt P36544). The experiment is described as follows: Binding affinity to human nAChR alpha7 expressed in HEK cells coexpressing RIC3. The experiment is classed as cell-based, HEK293. A digest of the protocol:
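Binding measured at human α7 nAChR in HEK cells coexpressing RIC3. Affinity reported as Ki, given as the mean.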

Experiment [7] concerns the target T2, Neuronal acetylcholine receptor; alpha3/beta4. The experiment is described as follows: Agonist activity at human ganglionic nAChR alpha3beta4 expressed in human SHSY-5Y cells assessed as calcium flux by fluorescence analysis.
Experiment [8] addresses Neuronal acetylcholine receptor; alpha4/beta2 (Rattus norvegicus, UniProt P09483+P12390). Kind of experiment: Displacement of [3H]-nicotine from rat nAChR alpha4beta2 in rat cortex. A general note: Displacement assays read how much labelled ligand stays bound in the presence of the test substance.

SMILES strings stand for the structures.

Experimental findings from ChEMBL document CHEMBL2057085, “Diazaspirocyclic compounds as selective ligands for the α4β2 nicotinic acetylcholine receptor” (Bioorg Med Chem Lett, 2012) are described below.

Chain of Neuronal acetylcholine receptor; alpha4/beta2 (Rattus norvegicus, UniProt P09483+P12390) (P09483 whole entry): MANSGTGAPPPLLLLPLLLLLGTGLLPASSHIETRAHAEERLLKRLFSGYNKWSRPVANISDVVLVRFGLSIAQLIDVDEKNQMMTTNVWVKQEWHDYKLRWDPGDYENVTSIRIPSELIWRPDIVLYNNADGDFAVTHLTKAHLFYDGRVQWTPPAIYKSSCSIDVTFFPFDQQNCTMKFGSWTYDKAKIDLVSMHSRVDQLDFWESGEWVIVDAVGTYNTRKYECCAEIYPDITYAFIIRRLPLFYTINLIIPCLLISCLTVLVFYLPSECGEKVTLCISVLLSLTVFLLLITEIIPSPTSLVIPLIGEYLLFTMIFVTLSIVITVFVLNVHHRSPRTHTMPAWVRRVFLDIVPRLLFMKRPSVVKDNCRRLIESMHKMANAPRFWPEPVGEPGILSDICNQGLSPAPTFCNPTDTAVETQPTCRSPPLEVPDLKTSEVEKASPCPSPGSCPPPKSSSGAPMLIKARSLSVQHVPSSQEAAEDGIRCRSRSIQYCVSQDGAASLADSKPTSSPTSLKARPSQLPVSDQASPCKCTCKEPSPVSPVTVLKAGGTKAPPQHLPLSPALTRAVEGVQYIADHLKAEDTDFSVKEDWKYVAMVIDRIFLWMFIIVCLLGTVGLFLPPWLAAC
Chain of Neuronal acetylcholine receptor; alpha4/beta2 (Rattus norvegicus, UniProt P09483+P12390) (P12390 whole entry): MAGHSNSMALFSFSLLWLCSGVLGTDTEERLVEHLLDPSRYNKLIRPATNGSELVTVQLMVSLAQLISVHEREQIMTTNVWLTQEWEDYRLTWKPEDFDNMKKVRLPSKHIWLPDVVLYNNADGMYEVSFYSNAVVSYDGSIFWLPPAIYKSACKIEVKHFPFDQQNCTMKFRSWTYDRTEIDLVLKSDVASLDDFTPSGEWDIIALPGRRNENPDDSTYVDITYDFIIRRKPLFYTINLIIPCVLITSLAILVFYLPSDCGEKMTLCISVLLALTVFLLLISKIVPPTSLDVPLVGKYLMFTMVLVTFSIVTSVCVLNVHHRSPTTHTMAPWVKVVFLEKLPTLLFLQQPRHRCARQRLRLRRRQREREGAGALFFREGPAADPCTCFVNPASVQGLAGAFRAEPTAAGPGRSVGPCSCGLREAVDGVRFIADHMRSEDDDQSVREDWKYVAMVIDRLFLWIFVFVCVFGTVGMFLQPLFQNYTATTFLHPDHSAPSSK
T1 sequence (P17787 whole entry): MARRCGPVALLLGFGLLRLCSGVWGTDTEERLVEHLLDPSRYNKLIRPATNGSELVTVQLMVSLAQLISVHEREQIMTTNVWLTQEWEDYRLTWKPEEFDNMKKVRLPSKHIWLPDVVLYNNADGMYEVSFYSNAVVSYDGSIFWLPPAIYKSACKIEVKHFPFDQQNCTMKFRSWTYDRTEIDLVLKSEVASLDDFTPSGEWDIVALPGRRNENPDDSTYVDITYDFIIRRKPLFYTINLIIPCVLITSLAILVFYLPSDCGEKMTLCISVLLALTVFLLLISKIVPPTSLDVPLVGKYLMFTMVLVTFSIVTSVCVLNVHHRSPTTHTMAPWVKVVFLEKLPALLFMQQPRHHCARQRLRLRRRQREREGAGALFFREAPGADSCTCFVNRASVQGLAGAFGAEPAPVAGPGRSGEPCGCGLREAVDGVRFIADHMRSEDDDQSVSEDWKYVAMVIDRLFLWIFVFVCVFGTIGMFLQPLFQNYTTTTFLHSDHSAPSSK
T1 sequence (P43681 whole entry): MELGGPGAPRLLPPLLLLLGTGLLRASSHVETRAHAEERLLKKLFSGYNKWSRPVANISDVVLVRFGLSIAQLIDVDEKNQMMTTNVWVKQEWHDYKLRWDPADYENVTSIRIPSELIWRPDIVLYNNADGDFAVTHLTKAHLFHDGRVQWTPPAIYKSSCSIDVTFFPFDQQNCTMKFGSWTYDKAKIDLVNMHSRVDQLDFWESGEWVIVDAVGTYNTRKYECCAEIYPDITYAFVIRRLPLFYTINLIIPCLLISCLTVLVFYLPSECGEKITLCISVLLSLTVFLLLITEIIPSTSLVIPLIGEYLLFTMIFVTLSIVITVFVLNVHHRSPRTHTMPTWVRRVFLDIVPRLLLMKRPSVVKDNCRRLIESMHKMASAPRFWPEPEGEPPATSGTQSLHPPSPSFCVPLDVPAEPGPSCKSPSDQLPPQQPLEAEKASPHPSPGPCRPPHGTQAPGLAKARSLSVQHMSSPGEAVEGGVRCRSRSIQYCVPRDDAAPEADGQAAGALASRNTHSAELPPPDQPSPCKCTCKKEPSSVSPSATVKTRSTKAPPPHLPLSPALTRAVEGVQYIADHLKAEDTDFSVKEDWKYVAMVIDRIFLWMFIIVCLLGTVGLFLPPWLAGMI
Chain of Neuronal acetylcholine receptor subunit alpha-7 (P36544 whole entry): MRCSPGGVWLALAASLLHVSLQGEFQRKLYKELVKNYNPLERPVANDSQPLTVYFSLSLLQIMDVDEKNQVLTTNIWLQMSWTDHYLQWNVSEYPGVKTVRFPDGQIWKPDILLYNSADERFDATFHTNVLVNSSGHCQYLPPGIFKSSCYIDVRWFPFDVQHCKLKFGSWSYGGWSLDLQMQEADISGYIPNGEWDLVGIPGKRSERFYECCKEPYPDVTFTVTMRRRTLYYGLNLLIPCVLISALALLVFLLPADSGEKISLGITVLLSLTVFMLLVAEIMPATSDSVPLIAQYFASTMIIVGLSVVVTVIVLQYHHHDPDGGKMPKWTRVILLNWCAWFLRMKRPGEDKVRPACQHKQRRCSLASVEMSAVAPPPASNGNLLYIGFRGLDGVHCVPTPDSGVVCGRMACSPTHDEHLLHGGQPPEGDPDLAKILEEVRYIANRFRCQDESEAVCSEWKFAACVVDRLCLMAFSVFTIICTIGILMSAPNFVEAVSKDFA

For `c1cncc(N2CCC3(CC4CCN3C4)C2)c1` (stereo unspecified), the Ki (as a rule, the dissociation constant of the complex between target and ligand, obtained from inhibition or displacement) was found to be 0.029 µM in experiment [1]; 2.4 µM in experiment [3]; 9.9 µM in experiment [4]; 7.9 µM in experiment [6]; 0.04 µM in experiment [8]. Besides, the Emax (as a rule, the greatest response seen or fitted, relative to the assay's reference) in experiment [2] was found to be 3.1%; in experiment [5], 92%. Also, in experiment [7], the EC50 (as a rule, the midpoint of the concentration-response curve) turned out to be 31 µM.

Consider `c1cncc(N2CCC3(C2)C2CCN3CC2)c1` (stereo unspecified), for which the Ki in experiment [1] was determined as 0.01 µM; in experiment [3] it was 0.56 µM; in experiment [4], 0.58 µM; in experiment [6], 7.6 µM; in experiment [8] it was 0.034 µM. The Emax in experiment [2] was 29%; in experiment [5], 92%. For the same molecule, the EC50 in experiment [7] was 2.6 µM.

`c1cncc(N2CCC3(CCCN3)C2)c1` (stereo unspecified) [TC-2216]: the Ki in experiment [1] turned out to be 0.029 µM; in experiment [3], 1.2 µM; in experiment [4] it was 5.7 µM; in experiment [6], 6.9 µM; in experiment [8] it was 0.075 µM. Moreover, the Emax in experiment [2] is 9.6%. In addition, the concentration for a half-maximal effect (EC50) in experiment [7] was 55 µM.

Turning to `c1cncc(N2CCC3(CC4CCN3CC4)C2)c1` (stereo unspecified), the Ki is 0.032 µM in experiment [1]; 1.1 µM in experiment [3]; 11 µM in experiment [4]; 8 µM in experiment [6]; 0.0057 µM in experiment [8]. Further, the Emax in experiment [2] amounted to 4.2%; in experiment [5], 92%. Further, in experiment [7], the EC50 was 6.9 µM.
